In ChEMBL document CHEMBL2146369, “Oxazolo[3,2-a]pyridine. A new structural scaffold for the reversal of multi-drug resistance in Leishmania” (Bioorg Med Chem Lett, 2012):
pIC50: −log10 of the molar value. Activity calls are given as the source filed them. No cut-off for these calls is given here.

Tests used:
[1] = tested on: THP-1; experiment: Cytotoxicity against PMA-stimulated human THP1 cells after 72 hrs by MTT assay; assay type: cell-based; conditions: THP-1, 72 h
How it was run: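 THP-1 cells grown at 37 °C, 5% CO2 in RPMI-1640 with 10% iFBS, […], penicillin and streptomycin. Differentiated to macrophages with 20 ng/mL PMA for 48 h, then 24 h in fresh medium. MTT viability assay run as for parasites but incubated at 37 °C. IC50 determined.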

[2] = tested on: Leishmania tropica; experiment: Potentiation of miltefosine-induced antileishmanial activity against promastigotes of multidrug-resistant Leishmania tropica assessed as fold decrease in miltefosine IC50 at 6 uM after 72 hrs by MTT assay; assay type: functional
How it was run: (§1)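 MDR L. tropica promastigotes given increasing DNM or miltefosine concentrations, with or without 6 µM modulator, for 72 h at 28 °C. Viability measured by MTT absorbance at 540 nm. IC50 taken for each condition. Reversal index is drug IC50 without modulator divided by IC50 with it. Three independent experiments.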

[3] = tested on: Leishmania tropica; experiment: Potentiation of daunomycin-induced antileishmanial activity against promastigotes of multidrug-resistant Leishmania tropica assessed as fold decrease in daunomycin IC50 at 6 uM after 72 hrs by MTT assay; assay type: functional; how it was run: as §1
[4] = tested on: Leishmania tropica; experiment: Potentiation of daunomycin-induced antileishmanial activity against promastigotes of multidrug-resistant Leishmania tropica at 3 to 8 uM after 72 hrs by MTT assay; assay type: functional, organism-based
[5] = tested on: Leishmania tropica; experiment: Resistance ratio of IC50 for multidrug-resistant Leishmania tropica and IC50 for wild type Leishmania tropica LRC; assay type: functional
How it was run: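 DNM-selected MDR and parental wild-type L. tropica promastigotes treated with increasing drug concentrations for 72 h at 28 °C. Viability read by MTT at 540 nm. Ratio of MDR IC50 to parental IC50 calculated.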

[6] = tested on: Leishmania tropica; experiment: Antileishmanial activity against promastigotes of multidrug-resistant Leishmania tropica after 72 hrs by MTT assay; assay type: functional, organism-based
How it was run: (§2)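 Promastigotes of wild-type L. tropica LRC clone or DNM-selected MDR line (kept in 150 µM DNM or 30 µM MLF), grown at 28 °C in modified RPMI 1640 with 20% heat-inactivated FBS. Exposed to compounds without DNM for 72 h at 28 °C. Viability read by MTT absorbance at 540 nm, expressed relative to untreated parasites.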

[7] = tested on: Leishmania tropica; experiment: Antileishmanial activity against promastigotes of wild type Leishmania tropica LRC after 72 hrs by MTT assay; assay type: functional, organism-based; how it was run: as §2

SMILES	pIC50 [1]	fold change (FC) [2]	fold change (FC) [3]	further results
COC(=O)C1=C(C)N2CCO[C@@]2(C)[C@@H](CO)[C@@H]1c1cccc([N+](=O)[O-])c1 (racemic)	< 3.40			
CC(=O)O[C@H]1C[C@](C)(O)[C@]23OC(C)(C)[C@H](C[C@H](OC(=O)c4ccco4)[C@]2(C)[C@H]1OC(C)=O)[C@H]3OC(=O)c1ccco1		6	4.7	
COC(=O)C1=C(C)N2CCS[C@@]2(C)[C@@H](C(=O)OC)[C@@H]1c1cccc(Cl)c1 (racemic)	< 3.40	3.5	2.2	Activity [4]: Active
COc1cccc2c1C(=O)c1c(O)c3c(c(O)c1C2=O)C[C@@](O)(C(C)=O)C[C@@H]3O[C@H]1C[C@H](N)[C@H](O)[C@H](C)O1 [DAUNORUBICIN]	4.57			Ratio IC50 [5]: 64; pIC50 [6]: 3.75; pIC50 [7]: 5.55
COC(=O)C1=C(C)N2CCCO[C@@]2(C)[C@@H](C(=O)OC)[C@@H]1c1cccc(Cl)c1 (racemic)	< 3.40	1.5	3.2	Activity [4]: Active
COC(=O)C1=C(C)N2CCO[C@@]2(C)[C@@H](C(=O)OC)[C@@H]1c1ccco1 (racemic)	< 3.40			
COC(=O)C1=C(C)N2CCO[C@@]2(C)[C@@H](C(=O)OC)[C@@H]1c1cccc([N+](=O)[O-])c1 (racemic)	< 3.40	3.4	3.9	Activity [4]: Active
COC(=O)C1=C(C)N2CCO[C@@]2(C)[C@@H](C(=O)OCc2ccccc2)[C@@H]1c1cccc([N+](=O)[O-])c1 (racemic)	< 3.40			
CCCCCCCCCCCCCCCCOP(=O)([O-])OCC[N+](C)(C)C [MILTEFOSINE]	5.15			Ratio IC50 [5]: 22; pIC50 [6]: 3.62; pIC50 [7]: 4.96
COC(=O)C1=C(C)N2C[C@H](C)O[C@@]2(C)[C@@H](C(=O)OC)[C@@H]1c1cccc(Cl)c1	< 3.40		>6	
COC(=O)C1=C(C)N2C[C@@H](C)O[C@]2(C)[C@H](C(=O)OC(C)(C)C)[C@H]1c1cccc(Cl)c1	< 3.40	8.7		
COC(=O)C1=C(C)N2CCO[C@@]2(C)[C@@H](C(=O)OC)[C@@H]1c1ccc[nH]1 (racemic)	< 3.40	1.9	1.3	Activity [4]: Active
COC(=O)C1=C(C)N2CCO[C@@]2(C)[C@@H](C(=O)OCc2ccccc2)[C@@H]1c1cccc(Cl)c1 (racemic)	< 3.40			
C=CCOC(=O)[C@H]1[C@H](c2cccc(Cl)c2)C(C(=O)OC)=C(C)N2CCO[C@@]12C (racemic)			>5	
COC(=O)C1=C(C)N2C(=O)[C@H](C)O[C@@]2(C)[C@@H](C(=O)OC)[C@@H]1c1cccc(Cl)c1 (racemic)	< 3.40			
